ChEMBL document CHEMBL1122384, “Synthesis and evaluation of 24-(isopropyl[75Se]seleno)chol-5-en-3 beta-ol” (J Med Chem, 1983)

What was measured:
Type in all cases: functional
[1] = Adrenal/Tissue ratio calculated from percent dose per gram of tissue determined after 1 day intravenous administration from kidney
Procedure, shortened: (§1)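 Female Fischer 344 rats (160–180 g), fed ad libitum. Steroid dissolved in EtOH, formulated in Tween 80–EtOH–saline, 5–10 μCi in 1 mL given into a lateral tail vein under light Et₂O anesthesia. Organs removed 1 day post-injection, rinsed, blotted, weighed and gamma counted, 3 rats per time point. Ratios taken from adrenal vs tissue % dose/g.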

[2] = Adrenal/Tissue ratio calculated from percent dose per gram of tissue determined after 1 day intravenous administration from liver; procedure, shortened: as §1
[3] = Adrenal/Tissue ratio calculated from percent dose per gram of tissue determined after 1 day intravenous administration from blood; procedure, shortened: as §1
[4] = Adrenal/Tissue ratio calculated from percent dose per gram of tissue determined after 1 day intravenous administration from ovaries; procedure, shortened: as §1
[5] = Adrenal/Tissue ratio calculated from percent dose per gram of tissue determined after 1 day intravenous administration from pancreas
Procedure, shortened: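 Female Fischer 344 rats (160–180 g), food and water ad libitum, lightly anaesthetized with Et2O. [75Se]-labelled steroid was given in Tween 80–EtOH–saline, 5–10 μCi, by lateral tail-vein injection. Rats were killed by decapitation under Et2O; organs were rinsed, blotted, weighed and gamma-counted. Adrenal/tissue ratio is from % dose/g, mean of three rats per time point.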

[6] = Adrenal/Tissue ratio calculated from percent dose per gram of tissue determined after 1 day intravenous administration from spleen; procedure, shortened: as §1
[7] = Adrenal/Tissue ratio calculated from percent dose per gram of tissue determined after 1 day intravenous administration from lung; procedure, shortened: as §1

`CC(C)CCCC(C)C1CCC2C3CC(CI)C4=C(CCC(O)C4)C3CCC12C` (configuration not stated) showed a Ratio [1] of 107.8, a Ratio [2] of 52.2 and a Ratio [3] of 92.1. For the same compound, the Ratio [4] was 3.

For `CC(C)[Te]CCCC(C)C1CCC2C3CC=C4CC(O)CCC4(C)C3CCC12C` (configuration not stated), the Ratio [1] was 56.2, the Ratio [5] was 122 and the Ratio [6] was 14. The Ratio [2] was 27.1, the Ratio [7] was 18.7 and the Ratio [3] was 54.8. The Ratio [4] was 4.9.

For `C[Se]C[C@@H]1CC2C(CCC3(C)C(C(C)CCCC(C)C)CCC23)C2=C1CC(O)CC2` (some centres not stated) [SCINTIDREN], the Ratio [1] was 52.5, the Ratio [6] was 27.1 and the Ratio [2] was 42. For the same compound, the Ratio [7] was 28.9, the Ratio [3] was 105 and the Ratio [4] was 3.2.
